Data as given in ChEMBL document CHEMBL4316598, “Synthesis, antiproliferative and apoptosis induction potential activities of novel bis(indolyl)hydrazide-hydrazone derivatives” (Bioorg Med Chem, 2019).
Activity calls are given as the source filed them. No cut-off for these calls is given here.

Assays:
MCF7 [1] = assay: Induction of apoptosis in human MCF7 cells assessed as effect on Mcl-1 long level at 1 to 3 uM after 24 hrs by Western blot analysis; type: functional, cell-based
Outline: (§1)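 Cells were treated at 1, 3 and 5 µM for 24 h at 37 °C. Lysis was in ice-cold Triton X-100 buffer with protease and phosphatase inhibitors; nuclear proteins were extracted separately. Protein was quantified by BCA. Lysates were separated by electrophoresis, transferred to nitrocellulose and blocked in non-fat milk for 1 h. Primary antibody was applied overnight at 4 °C and secondary for 1 h at 28 °C. Detection was by enhanced chemiluminescence.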

SCC-25 = assay: Cytotoxicity against human SCC25 cells assessed as reduction in cell viability after 4 hrs by MTT assay; type: functional, cell-based
MCF7 [2] = assay: Induction of apoptosis in human MCF7 cells assessed as early apoptotic cells at 1 uM after 8 hrs by annexin-V FITC/propidium iodide staining based flow cytometric analysis relative to control; type: functional
Outline: (§2)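 Cells were grown in DMEM with 10% heat-inactivated FBS at 37 °C and 5% CO₂, then plated at 500,000 cells/well in 24-well plates. They were treated from a DMSO stock (DMSO ≤0.1%) for 8, 12 or 16 h. After a PBS wash, cells were resuspended in binding buffer (10 mM HEPES pH 7.4, 2.5 mM CaCl₂, 140 mM NaCl, 0.1% BSA), stained 40 min with FITC-annexin V, then with PI, and run on the flow cytometer immediately. Values are the mean of three independent experiments.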

HeLa [3] = assay: Induction of apoptosis in human HeLa cells assessed as early apoptotic cells at 1 uM after 16 hrs by annexin-V FITC/propidium iodide staining based flow cytometric analysis relative to control; type: functional; outline: as §2
MCF7 [4] = assay: Induction of nitric oxide production in human MCF7 cells measured over 8 hrs by Griess reaction based assay; type: functional, cell-based
Outline: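 Cells seeded at 2×10^6 cells/well for 12 h, then exposed to 1, 5 and 10 μM compound for 8 h at 37 °C. Culture supernatant mixed with Griess reagent (0.002% N-1-naphthyl-ethylenediamine dihydrochloride, 0.5% sulfanilic acid, 14% glacial acetic acid). Nitrite read by absorbance at 550 nm and compared with vehicle group.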

[5] = target: T1, Tyrosine-protein phosphatase non-receptor type 1 (Homo sapiens) (UniProt P18031); assay: Inhibition of recombinant human PTP1B using 6,8-difluoro-4-methylumbelliferyl phosphate fluorogenic substrate measured over 30 mins by fluorescence assay
T1 sequence (whole entry): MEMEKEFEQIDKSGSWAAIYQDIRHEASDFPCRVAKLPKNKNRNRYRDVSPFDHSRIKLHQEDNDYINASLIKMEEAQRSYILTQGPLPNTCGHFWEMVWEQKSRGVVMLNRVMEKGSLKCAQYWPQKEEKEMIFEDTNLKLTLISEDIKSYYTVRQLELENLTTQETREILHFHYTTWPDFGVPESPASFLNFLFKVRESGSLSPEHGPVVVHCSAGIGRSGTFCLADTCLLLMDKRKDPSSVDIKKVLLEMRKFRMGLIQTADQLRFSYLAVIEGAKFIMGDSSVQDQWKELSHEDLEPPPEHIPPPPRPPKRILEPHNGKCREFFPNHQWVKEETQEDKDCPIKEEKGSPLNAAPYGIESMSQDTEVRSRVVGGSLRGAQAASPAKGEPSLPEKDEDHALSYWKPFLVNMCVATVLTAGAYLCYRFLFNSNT
Outline: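 Recombinant human PTP1B, 1.56 ng/well, in buffer of 25 mM HEPES, 50 mM NaCl, 2.5 mM EDTA, DTT and 0.01 mg/mL human albumin. Preincubated with compound for 30 min in the dark, then DiFMUP added (25 μL of 10 μM solution). Fluorescence read after 10 min (ex 360/em 465 nm). Triplicates; % inhibition relative to PTP inhibitor IV (0.16 mM) and buffer controls.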

HeLa [6] = assay: Induction of apoptosis in human HeLa cells assessed as change in Bcl-2 level at 1 to 3 uM after 24 hrs by Western blot analysis; type: functional, cell-based
Outline: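 Western blot: HeLa cells treated 24 h at 37 °C, lysed on ice, protein quantified by BCA. Proteins separated by electrophoresis, transferred to nitrocellulose, blocked 1 h in non-fat milk. Primary antibody (Bcl2) applied overnight at 4 °C, secondary 1 h at 28 °C, detected by enhanced chemiluminescence.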

HeLa [7] = assay: Induction of apoptosis in human HeLa cells assessed as change in Bid level at 1 to 3 uM after 24 hrs by Western blot analysis; type: functional, cell-based; outline: as §1
HeLa [8] = assay: Induction of ROS generation in human HeLa cells at 5 uM after 24 hrs by CM-H2DCFDA staining-based FACS analysis; type: functional, cell-based
Outline: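 CM-H2DCFDA ROS: HeLa or MCF-7 cells at 2×10^6/well in 6-well plates treated with 5 μM (final) for 12 or 24 h at 37 °C. Cells harvested, washed with PBS, stained with CM-H2DCFDA in PBS 30 min at 37 °C, washed with ice-cold PBS. Read by FACScan with 488 nm argon laser.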

[9] = target: T2, MAP kinase p38 (Homo sapiens) (UniProt O15264+Q15759+Q16539+P53778); assay: Activation of MAPK p38 phosphorylation in human HeLa cells assessed as increase in ratio of phosphorylated p38 to total p38 level at 5 uM by ELISA; type: cell-based
Outline: (§3)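 Cell-based ELISA: HeLa or MCF-7 cells (20×10^3/well) grown overnight at 37 °C, 5% CO2, treated with 5 μM, then fixed and blocked. Probed with rabbit anti-total and anti-phospho P38, JNK or ERK1/2 (1:100), then HRP anti-rabbit IgG. Result is the phospho/total ratio; inhibitor arms use […], […] or SP600125. n=3.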

[10] = target: Mitogen-activated protein kinase; ERK1/ERK2 (Homo sapiens) (UniProt P27361+P28482); assay: Activation of ERK1/2 phosphorylation in human HeLa cells assessed as increase in ratio of phosphorylated ERK1/2 to total ERK1/2 level at 5 uM by ELISA; type: cell-based; outline: as §3
Mitogen-activated protein kinase; ERK1/ERK2 (Homo sapiens), sequence (P27361 whole entry, looked up): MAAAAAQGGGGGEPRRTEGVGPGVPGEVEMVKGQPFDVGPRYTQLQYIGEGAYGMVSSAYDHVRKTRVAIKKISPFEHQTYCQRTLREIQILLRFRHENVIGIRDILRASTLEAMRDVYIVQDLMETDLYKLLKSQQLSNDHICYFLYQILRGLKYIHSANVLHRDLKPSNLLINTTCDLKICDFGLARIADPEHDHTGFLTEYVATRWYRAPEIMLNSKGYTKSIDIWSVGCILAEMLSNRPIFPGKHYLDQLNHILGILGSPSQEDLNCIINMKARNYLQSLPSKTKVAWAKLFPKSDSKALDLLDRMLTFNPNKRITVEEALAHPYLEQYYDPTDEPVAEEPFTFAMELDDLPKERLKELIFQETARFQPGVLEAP
Mitogen-activated protein kinase; ERK1/ERK2 (Homo sapiens), sequence (P28482 whole entry, looked up): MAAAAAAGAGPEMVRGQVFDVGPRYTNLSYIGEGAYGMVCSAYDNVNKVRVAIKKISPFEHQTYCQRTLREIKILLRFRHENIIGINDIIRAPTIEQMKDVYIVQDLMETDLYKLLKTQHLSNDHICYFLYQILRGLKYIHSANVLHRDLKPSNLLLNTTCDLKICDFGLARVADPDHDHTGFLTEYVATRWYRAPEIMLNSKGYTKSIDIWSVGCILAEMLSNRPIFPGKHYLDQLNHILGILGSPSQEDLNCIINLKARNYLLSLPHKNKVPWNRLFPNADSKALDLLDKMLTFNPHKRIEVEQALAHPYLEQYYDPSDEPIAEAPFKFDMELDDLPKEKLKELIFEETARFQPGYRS

[11] = target: T2, MAP kinase p38 (Homo sapiens); assay: Activation of MAPK p38 phosphorylation in human HeLa cells assessed as increase in ratio of phosphorylated p38 to total p38 level at 5 uM in presence of p38 kinase inhibitor […] by ELISA; type: cell-based; outline: as §3
[12] = target: c-Jun N-terminal kinase, JNK (Homo sapiens) (UniProt P45983+P53779+P45984); assay: Activation of JNK phosphorylation in human HeLa cells assessed as increase in ratio of phosphorylated JNK to total JNK level at 5 uM in presence of JNK inhibitor SP600125 by ELISA; type: cell-based; outline: as §3
MCF7 [13] = assay: Induction of ERK/MAPK signal transduction pathway in human MCF7 cells assessed as increase in p53 expression; type: cell-based

Cn1cc(/C=N\NC(=O)c2cn(C)c3ccc(Br)cc23)c2ccccc21
Activity (MCF7 [1]): inactive | Activity (SCC-25): Dose-dependent effect | IC50 (SCC-25; SCC-25, 4 h): 10.1 µM | Activity (MCF7 [2]): 2.26% | Activity (HeLa [3]): 12.23% | Activity (MCF7 [4]): Dose-dependent effect | inhibition [5]: Dose-dependent effect | Activity (HeLa [6]): inactive | Activity (HeLa [7]): inactive | Activity (HeLa [8]): Active | Activity [9]: Active | Activity [10]: Active | Activity [11]: inactive | Activity [12]: inactive | Activity (MCF7 [13]): Active
